Source: ChEMBL document CHEMBL1649552 (2009)
≈ marks a conversion by molar mass, not a printed value.

Assays:
Type in all cases: functional
Enterococcus faecium [1] = experiment: Antibacterial activity against Enterococcus faecium by CLSI M100-S17 method
Streptococcus agalactiae = experiment: Antibacterial activity against Streptococcus agalactiae by CLSI M100-S17 method
Enterococcus faecalis [2] = experiment: Antibacterial activity against Enterococcus faecalis assessed as resistant isolates by CLSI M100-S17 method
Enterococcus faecalis [3] = experiment: Antibacterial activity against Enterococcus faecalis assessed as intermediate isolates by CLSI M100-S17 method
Staphylococcus aureus [4] = experiment: Antibacterial activity against methicillin-resistant Staphylococcus aureus assessed as resistant isolates by CLSI M100-S17 method
[5] = test system: Staphylococcus epidermidis; experiment: Antibacterial activity against methicillin-resistant Staphylococcus epidermidis assessed as intermediate isolates by CLSI M100-S17 method
Enterococcus faecium [6] = experiment: Antibacterial activity against Enterococcus faecium assessed as intermediate isolates by CLSI M100-S17 method
Staphylococcus aureus [7] = experiment: Antibacterial activity against methicillin-susceptible Staphylococcus aureus by CLSI M100-S17 method
Staphylococcus aureus [8] = experiment: Antibacterial activity against methicillin-resistant Staphylococcus aureus by CLSI M100-S17 method
[9] = test system: Staphylococcus epidermidis; experiment: Antibacterial activity against methicillin-susceptible Staphylococcus epidermidis by CLSI M100-S17 method
Staphylococcus aureus [10] = experiment: Antibacterial activity against methicillin-resistant Staphylococcus aureus assessed as intermediate isolates by CLSI M100-S17 method
[11] = test system: Staphylococcus epidermidis; experiment: Antibacterial activity against methicillin-resistant Staphylococcus epidermidis by CLSI M100-S17 method
Streptococcus pyogenes [12] = experiment: Antibacterial activity against Streptococcus pyogenes assessed as susceptible isolates by CLSI M100-S17 method
Outline: (§1)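 CLSI broth microdilution on clinical isolates, using frozen in-house-prepared panels of test and comparator agents. MICs were read after 20 to 24 h incubation at 35°C in ambient air. Susceptible/intermediate categories were assigned by CLSI M100-S17 guidelines.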

Staphylococcus aureus [13] = experiment: Antibacterial activity against methicillin-susceptible Staphylococcus aureus assessed as resistant isolates by CLSI M100-S17 method
Enterococcus faecalis [14] = experiment: Antibacterial activity against Enterococcus faecalis assessed as susceptible isolates by CLSI M100-S17 method
[15] = test system: Staphylococcus epidermidis; experiment: Antibacterial activity against methicillin-susceptible Staphylococcus epidermidis assessed as susceptible isolates by CLSI M100-S17 method
Enterococcus faecium [16] = experiment: Antibacterial activity against Enterococcus faecium assessed as susceptible isolates by CLSI M100-S17 method
Staphylococcus aureus [17] = experiment: Antibacterial activity against methicillin-resistant Staphylococcus aureus assessed as susceptible isolates by CLSI M100-S17 method
[18] = test system: Staphylococcus epidermidis; experiment: Antibacterial activity against methicillin-susceptible Staphylococcus epidermidis assessed as intermediate isolates by CLSI M100-S17 method
Streptococcus pneumoniae [19] = experiment: Antibacterial activity against Streptococcus pneumoniae assessed as susceptible isolates by CLSI M100-S17 method; outline: as §1
[20] = test system: Staphylococcus epidermidis; experiment: Antibacterial activity against methicillin-susceptible Staphylococcus epidermidis assessed as resistant isolates by CLSI M100-S17 method
Enterococcus faecalis [21] = experiment: Antibacterial activity against Enterococcus faecalis by CLSI M100-S17 method
Staphylococcus aureus [22] = experiment: Antibacterial activity against methicillin-susceptible Staphylococcus aureus assessed as intermediate isolates by CLSI M100-S17 method
Staphylococcus aureus [23] = experiment: Antibacterial activity against methicillin-susceptible Staphylococcus aureus assessed as susceptible isolates by CLSI M100-S17 method
Streptococcus pneumoniae [24] = experiment: Antibacterial activity against Streptococcus pneumoniae by CLSI M100-S17 method
[25] = test system: Staphylococcus epidermidis; experiment: Antibacterial activity against methicillin-resistant Staphylococcus epidermidis assessed as resistant isolates by CLSI M100-S17 method
[26] = test system: Staphylococcus epidermidis; experiment: Antibacterial activity against methicillin-resistant Staphylococcus epidermidis assessed as susceptible isolates by CLSI M100-S17 method
Streptococcus pyogenes [27] = experiment: Antibacterial activity against Streptococcus pyogenes by CLSI M100-S17 method
[28] = test system: Stenotrophomonas maltophilia; experiment: Antibacterial activity against Stenotrophomonas maltophilia by CLSI M100-S17 method
Klebsiella oxytoca [29] = experiment: Antibacterial activity against Klebsiella oxytoca assessed as susceptible isolates by CLSI M100-S17 method
Pseudomonas aeruginosa [30] = experiment: Antibacterial activity against Pseudomonas aeruginosa by CLSI M100-S17 method
Pseudomonas aeruginosa [31] = experiment: Antibacterial activity against Pseudomonas aeruginosa assessed as resistant isolates by CLSI M100-S17 method
Enterobacter cloacae [32] = experiment: Antibacterial activity against Enterobacter cloacae by CLSI M100-S17 method
Proteus mirabilis [33] = experiment: Antibacterial activity against Proteus mirabilis by CLSI M100-S17 method
Enterobacter cloacae [34] = experiment: Antibacterial activity against Enterobacter cloacae assessed as intermediate isolates by CLSI M100-S17 method
Klebsiella pneumoniae [35] = experiment: Antibacterial activity against Klebsiella pneumoniae assessed as susceptible isolates by CLSI M100-S17 method
Serratia marcescens [36] = experiment: Antibacterial activity against Serratia marcescens assessed as resistant isolates by CLSI M100-S17 method
Pseudomonas aeruginosa [37] = experiment: Antibacterial activity against Pseudomonas aeruginosa assessed as susceptible isolates by CLSI M100-S17 method
Acinetobacter baumannii [38] = experiment: Antibacterial activity against Acinetobacter baumannii assessed as resistant isolates by CLSI M100-S17 method
Proteus mirabilis [39] = experiment: Antibacterial activity against Proteus mirabilis assessed as resistant isolates by CLSI M100-S17 method
Escherichia coli [40] = experiment: Antibacterial activity against Escherichia coli assessed as intermediate isolates by CLSI M100-S17 method
Acinetobacter baumannii [41] = experiment: Antibacterial activity against Acinetobacter baumannii assessed as susceptible isolates by CLSI M100-S17 method
Klebsiella pneumoniae [42] = experiment: Antibacterial activity against Klebsiella pneumoniae assessed as resistant isolates by CLSI M100-S17 method
Proteus mirabilis [43] = experiment: Antibacterial activity against Proteus mirabilis assessed as intermediate isolates by CLSI M100-S17 method
Serratia marcescens [44] = experiment: Antibacterial activity against Serratia marcescens assessed as intermediate isolates by CLSI M100-S17 method
Proteus mirabilis [45] = experiment: Antibacterial activity against Proteus mirabilis assessed as susceptible isolates by CLSI M100-S17 method
Klebsiella oxytoca [46] = experiment: Antibacterial activity against Klebsiella oxytoca assessed as intermediate isolates by CLSI M100-S17 method
Klebsiella oxytoca [47] = experiment: Antibacterial activity against Klebsiella oxytoca assessed as resistant isolates by CLSI M100-S17 method
Escherichia coli [48] = experiment: Antibacterial activity against Escherichia coli assessed as susceptible isolates by CLSI M100-S17 method
Acinetobacter baumannii [49] = experiment: Antibacterial activity against Acinetobacter baumannii assessed as intermediate isolates by CLSI M100-S17 method
Escherichia coli [50] = experiment: Antibacterial activity against Escherichia coli by CLSI M100-S17 method
Pseudomonas aeruginosa [51] = experiment: Antibacterial activity against Pseudomonas aeruginosa assessed as intermediate isolates by CLSI M100-S17 method
Serratia marcescens [52] = experiment: Antibacterial activity against Serratia marcescens by CLSI M100-S17 method
Enterobacter cloacae [53] = experiment: Antibacterial activity against Enterobacter cloacae assessed as susceptible isolates by CLSI M100-S17 method
Enterobacter cloacae [54] = experiment: Antibacterial activity against Enterobacter cloacae assessed as resistant isolates by CLSI M100-S17 method
Escherichia coli [55] = experiment: Antibacterial activity against Escherichia coli assessed as resistant isolates by CLSI M100-S17 method
Klebsiella pneumoniae [56] = experiment: Antibacterial activity against Klebsiella pneumoniae assessed as intermediate isolates by CLSI M100-S17 method
Acinetobacter baumannii [57] = experiment: Antibacterial activity against Acinetobacter baumannii by CLSI M100-S17 method

What does the source list for `CN[C@H](CC(C)C)C(=O)N[C@H]1C(=O)N[C@@H](CC(N)=O)C(=O)N[C@H]2C(=O)N[C@H]3C(=O)N[C@H](C(=O)N[C@H](C(=O)O)c4cc(O)cc(O)c4-c4cc3ccc4O)[C@H](O)c3ccc(c(Cl)c3)Oc3cc2cc(c3O[C@@H]2O[C@H](CO)[C@@H](O)[C@H](O)[C@H]2O[C@H]2C[C@](C)(N)[C@H](O)[C@H](C)O2)Oc2ccc(cc2Cl)[C@H]1O` [VANCOMYCIN]?
MIC50 (Enterococcus faecium [1]): 0.5 µg/mL (≈ 0.345 µM); MIC90 (Enterococcus faecium [1]): > 32 µg/mL; MIC50 (Streptococcus agalactiae): ≤ 0.25 µg/mL; MIC90 (Streptococcus agalactiae): 0.25 µg/mL (≈ 0.173 µM); Activity (Enterococcus faecalis [2]): 0%; Activity (Enterococcus faecalis [3]): 0%; Activity (Staphylococcus aureus [4]): 0%; Activity [5]: 0%; Activity (Enterococcus faecium [6]): 0%; MIC50 (Staphylococcus aureus [7]): 1 µg/mL (≈ 0.69 µM); MIC90 (Staphylococcus aureus [7]): 1 µg/mL (≈ 0.69 µM); MIC50 (Staphylococcus aureus [8]): 1 µg/mL (≈ 0.69 µM); MIC90 (Staphylococcus aureus [8]): 1 µg/mL (≈ 0.69 µM); MIC90 [9]: 2 µg/mL (≈ 1.38 µM); Activity (Staphylococcus aureus [10]): 0%; MIC90 [11]: 2 µg/mL (≈ 1.38 µM); Activity (Streptococcus pyogenes [12]): 100%; Activity (Staphylococcus aureus [13]): 0%; Activity (Enterococcus faecalis [14]): 100%; Activity [15]: 100%; Activity (Enterococcus faecium [16]): 87.9%; Activity (Staphylococcus aureus [17]): 100%; Activity [18]: 0%; Activity (Streptococcus pneumoniae [19]): 100%; Activity [20]: 0%; MIC50 (Enterococcus faecalis [21]): 1 µg/mL (≈ 0.69 µM); MIC90 (Enterococcus faecalis [21]): 2 µg/mL (≈ 1.38 µM); Activity (Staphylococcus aureus [22]): 0%; Activity (Staphylococcus aureus [23]): 100%; MIC50 (Streptococcus pneumoniae [24]): ≤ 0.25 µg/mL; MIC90 (Streptococcus pneumoniae [24]): 0.25 µg/mL (≈ 0.173 µM); Activity [25]: 0%; Activity [26]: 100%; MIC50 (Streptococcus pyogenes [27]): 0.5 µg/mL (≈ 0.345 µM); MIC90 (Streptococcus pyogenes [27]): 0.5 µg/mL (≈ 0.345 µM)

Which MIC50 [28] does the source give for GENTAMICIN here?
Its MIC50 is 32 µg/mL.

And the MIC90 [28]?
Its MIC90 is greater than 32 µg/mL.

What about the Activity (Klebsiella oxytoca [29]) of the same compound?
Its Activity is 97%.

What about the MIC50 (Pseudomonas aeruginosa [30]) of the same compound?
Its MIC50 is 4 µg/mL.

What about the MIC90 (Pseudomonas aeruginosa [30]) of the same compound?
The MIC90 was greater than 32 µg/mL.

What about the Activity (Pseudomonas aeruginosa [31]) of the same compound?
Its Activity is 20.9%.

And the MIC90 (Enterobacter cloacae [32])?
The MIC90 was 1 µg/mL.

What about the Activity (Staphylococcus aureus [4]) of the same compound?
The Activity was 13.2%.

And the Activity [5]?
Its Activity is 15%.

And the MIC50 (Proteus mirabilis [33])?
The MIC50 was 1 µg/mL.

What about the MIC90 (Proteus mirabilis [33]) of the same compound?
Its MIC90 is 2 µg/mL.

What about the Activity (Enterobacter cloacae [34]) of the same compound?
The Activity was 0%.

And the Activity (Klebsiella pneumoniae [35])?
The Activity was 96.7%.

What about the Activity (Serratia marcescens [36]) of the same compound?
Its Activity is 4.7%.

And the MIC90 (Staphylococcus aureus [7])?
Its MIC90 is 1 µg/mL.

And the MIC90 (Staphylococcus aureus [8])?
The MIC90 was greater than 32 µg/mL.

And the MIC90 [9]?
Its MIC90 is greater than 32 µg/mL.

What about the Activity (Pseudomonas aeruginosa [37]) of the same compound?
Its Activity is 60.1%.

And the Activity (Staphylococcus aureus [10])?
The Activity was 0%.

And the Activity (Acinetobacter baumannii [38])?
Its Activity is 8%.

And the Activity (Proteus mirabilis [39])?
Its Activity is 3.4%.

And the MIC50 [11]?
Its MIC50 is 16 µg/mL.

And the MIC90 [11]?
The MIC90 was greater than 32 µg/mL.

And the Activity (Escherichia coli [40])?
The Activity was 0.5%.

What about the Activity (Acinetobacter baumannii [41]) of the same compound?
Its Activity is 92%.

What about the Activity (Klebsiella pneumoniae [42]) of the same compound?
Its Activity is 2.9%.

What about the Activity (Staphylococcus aureus [13]) of the same compound?
The Activity was 3.2%.

What about the Activity (Proteus mirabilis [43]) of the same compound?
Its Activity is 0.8%.

What about the Activity (Serratia marcescens [44]) of the same compound?
Its Activity is 3.7%.

And the Activity (Proteus mirabilis [45])?
Its Activity is 95.8%.

And the Activity (Klebsiella oxytoca [46])?
Its Activity is 2%.

And the Activity [15]?
The Activity was 58.3%.

And the Activity (Klebsiella oxytoca [47])?
Its Activity is 1%.

And the Activity (Escherichia coli [48])?
Its Activity is 88.9%.

And the Activity (Acinetobacter baumannii [49])?
The Activity was 0%.

And the Activity (Staphylococcus aureus [17])?
The Activity was 86.8%.

And the Activity [18]?
Its Activity is 10.2%.

And the MIC90 (Escherichia coli [50])?
The MIC90 was 16 µg/mL.

And the Activity [20]?
The Activity was 31.5%.

And the Activity (Pseudomonas aeruginosa [51])?
The Activity was 19%.

What about the MIC90 (Serratia marcescens [52]) of the same compound?
Its MIC90 is 1 µg/mL.

And the Activity (Enterobacter cloacae [53])?
Its Activity is 96.4%.

And the Activity (Enterobacter cloacae [54])?
Its Activity is 3.6%.

What about the Activity (Staphylococcus aureus [22]) of the same compound?
Its Activity is 0.1%.

And the Activity (Staphylococcus aureus [23])?
The Activity was 96.7%.

What about the Activity (Escherichia coli [55]) of the same compound?
Its Activity is 10.6%.

What about the Activity [25] of the same compound?
The Activity was 55%.

And the Activity [26]?
Its Activity is 30%.

What about the Activity (Klebsiella pneumoniae [56]) of the same compound?
The Activity was 0.4%.

What about the MIC90 (Acinetobacter baumannii [57]) of the same compound?
Its MIC90 is 1 µg/mL.
